Laboratory results published in PubChem BioAssay AID504325 (Broad Institute, 2011).
Records with an inconclusive call do not appear. Activity calls are given as the source filed them.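 The calls were made as follows: active = every replicate test active, with falling signal and half-maximal potency at or below ten times the top dose; inconclusive = replicate tests give conflicting calls; inactive = all tests inactive, or signal shifts the wrong way.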

Columns and labels:
[1] = viability loss of control HMLE line – cell-based, dry powder, set 2, counter-screen for breast cancer stem cell project, dose response (AID 504325); conditions: HMLE_sh_eGFP viability, CellTiter-Glo luminescence, 72 h; at 30 µM (top of the series)
Summary of the method: (§1)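 System: HMLE_sh_eGFP cells. Amount: 2000 cells per well. Medium: serum-free culture medium. Incubation: ~72 h compound exposure, 37 °C. Signal: CellTiter-Glo ATP luminescence. Benchmarks: DMSO-only neutral wells and puromycin positive wells on each plate.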

[2] = test system: HMLE_sh_eGFP viability, CellTiter-Glo luminescence, 72 h; test: as above
Summary of the method: as §1

Structure (SMILES): O=C(O)c1ccc(COc2ccccc2)o1
- activity change, negative = cytotoxic [1]: 1.43% (inactive)

Structure (SMILES): O=C(NC1=NCCS1)c1ccc(COc2ccccc2)o1
- activity change, negative = cytotoxic [1]: 12.9% (inactive)

Structure (SMILES): CC(Oc1ccc(F)cc1Cl)C(=O)N/N=C/c1ccc[nH]1 (configuration not stated)
- activity change, negative = cytotoxic [1]: 16.8% (inactive)

Structure (SMILES): O=C(/C=C/c1cc(Cl)ccc1Cl)NC1=NCCS1
- activity change, negative = cytotoxic [1]: 3.58% (inactive)

Structure (SMILES): O=C(/C=C/c1ccccc1)NC1=NCCS1
- activity change, negative = cytotoxic [1]: -4.89% (inactive)

Structure (SMILES): COc1ccc(OC)c(/C=C/C(=O)NC2=NCCS2)c1
- activity change, negative = cytotoxic [1]: 2.36% (inactive)

Structure (SMILES): Cc1csc(NC(=O)/C=C/c2ccc(C(C)C)cc2)n1
- AC50 [2]: 2.83 µM

Structure (SMILES): O=C(C#Cc1ccccc1)NC1=NCCS1
- activity change, negative = cytotoxic [1]: 9.83% (inactive)

Structure (SMILES): COc1ccc(/C=C/C(=O)NC2=NCCS2)cc1OC
- activity change, negative = cytotoxic [1]: -1.05% (inactive)

Structure (SMILES): Cc1ccccc1/C=C/C(=O)NC1=NCCS1
- activity change, negative = cytotoxic [1]: 6.57% (inactive)

Structure (SMILES): COc1ccc(/C=C/C(=O)NC2=NCCS2)c(OC)c1
- activity change, negative = cytotoxic [1]: 3.11% (inactive)

Structure (SMILES): O=C(N/N=C/c1ccc[nH]1)C1Cc2ccccc2O1 (configuration not stated)
- activity change, negative = cytotoxic [1]: -1.79% (inactive)

Structure (SMILES): Cc1ccccc1OCC(=O)N/N=C/c1ccc[nH]1
- activity change, negative = cytotoxic [1]: 5.25% (inactive)

Structure (SMILES): Cc1ccccc1NCC(=O)N/N=C/c1ccc[nH]1
- activity change, negative = cytotoxic [1]: 7.91% (inactive)

Structure (SMILES): O=C(COc1ccc(Cl)cc1Cl)N/N=C/c1ccco1
- activity change, negative = cytotoxic [1]: 5.52% (inactive)

Structure (SMILES): COc1ccc(/C=C/C(=O)NC2=NCCS2)c(OC)c1OC
- activity change, negative = cytotoxic [1]: -0.513% (inactive)

Structure (SMILES): NNC(=O)COc1ccc(Cl)cc1Cl
- activity change, negative = cytotoxic [1]: -3.9% (inactive)

Structure (SMILES): COc1ccc(CCC(=O)N/N=C/c2ccc[nH]2)cc1
- activity change, negative = cytotoxic [1]: -0.101% (inactive)

Structure (SMILES): CC(C)(C)c1ccc2c(c1)OC(C(=O)NN)CO2 (configuration not stated)
- activity change, negative = cytotoxic [1]: 15.8% (inactive)

Structure (SMILES): CC(C)(C)c1ccc2c(c1)OC(C(=O)N/N=C/c1ccc[nH]1)CO2 (configuration not stated)
- AC50 [2]: 15 µM

Structure (SMILES): COc1cc(/C=C/C(=O)NC2=NCCS2)cc(OC)c1OC
- activity change, negative = cytotoxic [1]: 0.088% (inactive)

Structure (SMILES): O=C(COc1ccc(Cl)cc1Cl)N/N=C/c1cnc[nH]1
- activity change, negative = cytotoxic [1]: -6.28% (inactive)

Structure (SMILES): Cn1c(C(=O)NC2=NCCS2)cc2ccccc21
- activity change, negative = cytotoxic [1]: 6.92% (inactive)

Structure (SMILES): N#Cc1ccccc1OCC(=O)N/N=C/c1ccc[nH]1
- activity change, negative = cytotoxic [1]: -7.45% (inactive)

Structure (SMILES): O=C(N/N=C/c1ccc[nH]1)c1cc2ccccc2o1
- activity change, negative = cytotoxic [1]: 13.1% (inactive)

Structure (SMILES): O=C(CCc1ccccc1)NC1=NCCS1
- activity change, negative = cytotoxic [1]: 4.67% (inactive)

Structure (SMILES): O=C(COc1ccc(Cl)cc1Cl)N/N=C/c1cccs1
- activity change, negative = cytotoxic [1]: 13.7% (inactive)

Structure (SMILES): O=Cc1ccc[nH]1
- activity change, negative = cytotoxic [1]: 7.66% (inactive)

Structure (SMILES): O=C(COc1ccccc1F)N/N=C/c1ccc[nH]1
- activity change, negative = cytotoxic [1]: 1.58% (inactive)

Structure (SMILES): CC(C)c1ccc(/C=C/C(=O)O)cc1
- activity change, negative = cytotoxic [1]: 16.2% (inactive)

Structure (SMILES): Cc1ccc(/C=N/NC(=O)COc2ccc(Cl)cc2Cl)[nH]1
- AC50 [2]: 16.9 µM

Structure (SMILES): CC(=O)Oc1ccccc1/C=C/C(=O)NC1=NCCS1
- activity change, negative = cytotoxic [1]: 0.09% (inactive)

Structure (SMILES): O=C(COc1c(Cl)cc(Cl)cc1Cl)N/N=C/c1ccc[nH]1
- AC50 [2]: 27.6 µM

Structure (SMILES): Cc1csc(NC(=O)c2ccc(COc3ccccc3)o2)n1
- AC50 [2]: 13.3 µM

Structure (SMILES): Cn1cncc1/C=N/NC(=O)COc1ccc(Cl)cc1Cl
- AC50 [2]: 18.9 µM

Structure (SMILES): O=C(/C=C/c1ccc(F)cc1)NC1=NCCS1
- activity change, negative = cytotoxic [1]: -0.331% (inactive)

Structure (SMILES): O=C(COc1ccc(Cl)cc1)N/N=C/c1ccc[nH]1
- activity change, negative = cytotoxic [1]: 10.5% (inactive)

Structure (SMILES): CC(C)c1ccc(/C=C/C(=O)Nc2ccccc2)cc1
- AC50 [2]: 3.28 µM

Structure (SMILES): CC(=O)Oc1ccc(/C=C/C(=O)NC2=NCCS2)cc1
- activity change, negative = cytotoxic [1]: -11.6% (inactive)

Structure (SMILES): CC(C)c1ccc(/C=C/C(=O)NC2=NCCS2)cc1
- AC50 [2]: 8.92 µM

Structure (SMILES): CCNC(=O)/C=C/c1ccc(C(C)C)cc1
- activity change, negative = cytotoxic [1]: 7.1% (inactive)

Structure (SMILES): O=C(COc1ccc(Cl)cc1Cl)N/N=C/c1ccc[nH]1
- activity change, negative = cytotoxic [1]: -54.1% (inactive)
